Broadly, the Kd is the equilibrium constant for the complex coming apart. Low readings indicate tighter binding, high ones weaker binding.

We go through five compounds from ChEMBL document CHEMBL1156450, “Naloxone acts as a potent analgesic in transgenic mouse models of sickle cell anemia” (Proc Natl Acad Sci U S A, 2007).

Structures are written as SMILES. Calls of active or inactive are those of the source. The calls are words filed in the database; no cut-off is given here.

Assay [1] concerns Mus musculus. Nature of the assay: Antinociceptive effect in icv dosed sickle cell anemic NY1DD transgenic mouse after 10 mins by heat tail flick test. It counts as functional. An outline of the steps: (§1)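 Male mice aged 10–12 weeks, housed on a 12-h light/dark cycle. Radiant heat was aimed at the dorsal tail and the latency to flick was recorded. Dosing volumes were 5 μl per mouse for i.c.v. and i.t. and 10 ml/kg for s.c. At least three groups of 8–10 mice per paradigm; each mouse was used once. ED50 with 95% confidence intervals came from a parallel line assay.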
A general note: Hot-plate and tail-flick tests time the reaction to a heat stimulus.

The test system of assay [2] is Mus musculus. Nature of the assay: Antinociceptive effect in […] dosed sickle cell anemic NY1DD transgenic mouse after 10 mins by heat tail flick test. It counts as functional.
The subject of assay [3] is Mus musculus. Kind of assay: Antinociceptive effect in sc dosed sickle cell anemic NY1DD transgenic mouse after 60 mins by heat tail flick test. It counts as functional. Particulars: 1 h. An outline of the steps: as §1
Assay [4] has as its system Mus musculus. Nature of the assay: Antinociceptive effect in icv dosed C57BL/6J mouse after 10 mins by heat tail flick test. It counts as functional. An outline of the steps: as §1
Assay [5] deals with Mus musculus. Kind of assay: Antinociceptive effect in intrathecally dosed C57BL/6J mouse after 10 mins by heat tail flick test. It counts as functional. An outline of the steps:
as §1

Assay [6] deals with Mus musculus. Nature of the assay: Antinociceptive effect in sc dosed C57BL/6J mouse after 60 mins by heat tail flick test. Particulars: 1 h.
For assay [7], the species on record is Mus musculus. Nature of the assay: Decrease in analgesic activity in CCL5 pretreated C57BL/6J mouse. It counts as functional, organism-based. An outline of the steps: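 C57BL/6J mice were pretreated i.c.v. with murine RANTES (CCL5) at two doses 20 min before i.c.v. morphine, then tested by radiant heat tail-flick. The antagonist ED50 of RANTES was given with a 95% confidence interval. For reversal, 50 ng Met-RANTES per mouse was given 2 h before RANTES.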

The test system of assay [8] is Mus musculus. Kind of assay: Antinociceptive effect in icv dosed sickle cell anemic hBERK1 transgenic mouse after 10 mins by heat tail flick test. It counts as functional. An outline of the steps: as §1
The target in assay [9] is T1, C-C chemokine receptor type 5 (Mus musculus, UniProt P51682). Kind of assay: Binding affinity to CCR5 in NY1DD transgenic mouse brain membrane. It counts as tissue-based. An outline of the steps: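 [3H]Naloxone saturation binding on pooled brains (cerebellum removed) from three mice. Tissue was homogenized in ice-cold Hepes pH 7.4, washed repeatedly with a 90-min ice step to deplete endogenous opiates, and used as a 2% suspension. Incubation was 90 min at room temperature; nonspecific binding was defined with 10 μM naloxone. Samples were filtered on PEI-soaked GF/C and counted by scintillation. Kd came from global fitting. Triplicates; 2–3 experiments, mean ± SEM.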

Assay [10] deals with T1, C-C chemokine receptor type 5. Nature of the assay: Binding affinity to CCR5 in C57BL/6J mouse brain membrane. It counts as cell membranes.
Assay [11] is filed under the species Mus musculus. Kind of assay: Down-regulation of CCR5 mRNA expression in sickle cell anemic NY1DD transgenic mouse. It counts as functional, organism-based. An outline of the steps:
(§2)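 C57BL/6J and NY1DD mice received 25 pmol per mouse of drug or 0.9% saline (5 μl). Brains were removed 10 min later, frozen in liquid N2 and used for RNA isolation and cDNA microarray hybridization (control RNA labeled with Cy3-dCTP; 42°C for 16 h).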

The species entered for assay [12] is Mus musculus. Kind of assay: Down-regulation of CCR5 mRNA expression in C57BL/6J mouse. It counts as functional, organism-based. An outline of the steps:
as §2

Assay [13] deals with Mus musculus. Nature of the assay: Reduction of analgesic activity in NY1DD transgenic mouse pretreated with Met-RANTES 2 hrs before drug administration. It counts as functional, organism-based. An outline of the steps:
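NY1DD mice received Met-RANTES at 50 ng per mouse 2 h before the test drug. Analgesia was measured by radiant heat tail-flick.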

Assay [14] deals with Mus musculus. Kind of assay: Antinociceptive effect in NY1DD transgenic mouse assessed as partial agonist response at 8 nmol, icv by heat tail flick test. It counts as functional.
The species named for assay [15] is Mus musculus. Nature of the assay: Antinociceptive effect in NY1DD transgenic mouse assessed as partial agonist response at 2.5 nmol by heat tail flick test. It counts as functional.
Assay [16] relates to Mus musculus. Nature of the assay: Antinociceptive effect in icv dosed NY1DD transgenic mouse after 1 hr by heat tail flick test. It counts as functional. An outline of the steps:
as §1

Assay [17] deals with Mus musculus. Nature of the assay: Antinociceptive effect in intrathecally dosed NY1DD transgenic mouse after 6 hrs by heat tail flick test. It counts as functional. An outline of the steps:
as §1

T1 sequence (P51682 whole entry): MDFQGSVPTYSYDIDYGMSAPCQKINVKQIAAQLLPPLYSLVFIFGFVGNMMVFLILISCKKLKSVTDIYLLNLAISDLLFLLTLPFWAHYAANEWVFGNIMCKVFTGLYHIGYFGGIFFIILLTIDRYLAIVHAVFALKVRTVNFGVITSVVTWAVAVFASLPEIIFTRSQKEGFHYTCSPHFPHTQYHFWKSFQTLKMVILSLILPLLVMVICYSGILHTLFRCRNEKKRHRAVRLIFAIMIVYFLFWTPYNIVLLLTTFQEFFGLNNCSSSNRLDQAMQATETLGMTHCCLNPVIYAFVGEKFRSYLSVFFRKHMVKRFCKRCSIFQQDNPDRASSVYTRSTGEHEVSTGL

Take `CN1CC[C@]23c4c5ccc(O)c4O[C@H]2[C@@H](O)C=C[C@H]3[C@H]1C5` [MORPHINE]: the ED50 in the assay on Mus musculus [1] came out at 3.95 nmol; with Mus musculus [2], 0.085 nmol; in the assay on Mus musculus [3], 2.36 µmol/kg; with Mus musculus [4], 2.7 nmol; in the assay on Mus musculus [5], 0.088 nmol; with Mus musculus [6] it was 6.47 µmol/kg. In addition, the result in the assay filed under Mus musculus [7] was Active.

As to `C=CCN1CC[C@]23c4c5ccc(O)c4O[C@H]2C(=O)CC[C@@]3(O)[C@H]1C5` [NALOXONE], the ED50 in the assay with Mus musculus [1] is 0.014 nmol; in the assay on Mus musculus [2], 0.045 nmol; in the assay with Mus musculus [3], 2.83 µmol/kg; in the assay with Mus musculus [8] it was 0.03 nmol. The results for the Kd in assay [9] and in assay [10] were 10.5 nM and 20.8 nM, respectively. The outcome in the assay filed under Mus musculus [11] and with Mus musculus [13] was Active. Further, the outcome in the assay filed under Mus musculus [12] was inactive.

`O=C1CC[C@@]2(O)[C@H]3Cc4ccc(O)c5c4[C@@]2(CCN3CC2CC2)[C@H]1O5` [NALTREXONE]: the Activity in the assay on Mus musculus [14] is reported as 33%.

With `Oc1ccc2c3c1O[C@H]1c4[nH]c5ccccc5c4C[C@@]4(O)[C@@H](C2)N(CC2CC2)CC[C@]314` [NALTRINDOLE], the Activity in the assay listed under Mus musculus [15] is on record as 10%.

Turning to `Oc1ccc2c3c1O[C@H]1c4[nH]c5c(c4C[C@@]4(O)[C@@H](C2)N(CC2CC2)CC[C@]314)C[C@@]1(O)[C@H]2Cc3ccc(O)c4c3[C@@]1(CCN2CC1CC1)[C@H]5O4` [NORBINALTORPHIMINE], the values for the ED50 in the assay on Mus musculus [16] and with Mus musculus [17] were 1.55 nmol and 0.46 nmol, respectively.
